Source: PubChem BioAssay
Hits are enriched below; roughly 4.8% of the tested compounds scored in any of these assays.
PAFAH1B3 FP inh = PAFAH1B3 enzyme inhibitors, primary screen, biochemical, fluorescence polarization, human; 340,000 tested, 0.28% active; recombinant PAFAH1B3, FP-rhodamine probe; inhibition, % at 3.39 µM;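 active = inhibition above the screen-wide average of all tested compounds plus 3 SD, cut at about 25% in these data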;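 also: 0% = enzyme with DMSO only and 100% = wells lacking PAFAH1B3 protein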
Target sequence (Q15102 whole entry, looked up): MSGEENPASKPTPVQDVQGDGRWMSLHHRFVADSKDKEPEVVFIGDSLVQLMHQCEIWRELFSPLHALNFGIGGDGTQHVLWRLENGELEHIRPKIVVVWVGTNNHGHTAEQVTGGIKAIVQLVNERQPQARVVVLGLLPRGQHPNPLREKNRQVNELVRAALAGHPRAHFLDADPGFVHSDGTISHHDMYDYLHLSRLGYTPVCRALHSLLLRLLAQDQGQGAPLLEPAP
UCH37 inh = inhibitors of human UCH37 deubiquitinase, primary screen, biochemical, Ub-AMC cleavage, fluorescence | purified proteasome/UCH37 | inhibition, % (no concentration beside the values) | 330,000 tested, 0.33% active | AID 588478, 2011;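 active = mean inhibition over replicate wells above about 20%, limit read from the data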;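 also: 0% = compound-free wells with enzyme and 100% = wells lacking proteasome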
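Signal – fluorescence, ex 355 nm, em 460 nm · System – Proteasome-bound UCH37 · Input – 0.15 nM proteasome as dispensed · Timing – 30 min preincubation with enzyme, 25 min cleavage at room temperature · Read-out basis – percent inhibition of cleavage signal versus uninhibited and no-proteasome wells · Medium – Tris-HCl pH 7.4 with ATP-MgCl2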
pPAFAH inh = pPAFAH enzyme inhibitors, primary screen, biochemical, fluorescence polarization, human. recombinant pPAFAH, FP-rhodamine probe fluorescence polarization. Platelet-activating factor acetylhydrolase (Homo sapiens), Q13093. inhibition, % at 3.39 µM. 330,000 tested, 1.5% active;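 active = inhibition above the mean inhibition across the screen plus 3 SD, cut at about 25% in these data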;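 also: inhibitors block binding of the rhodamine activity-based probe so polarization drops; 0% = enzyme with DMSO and 100% = wells lacking pPAFAH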
Target sequence (Q13093 whole entry, looked up): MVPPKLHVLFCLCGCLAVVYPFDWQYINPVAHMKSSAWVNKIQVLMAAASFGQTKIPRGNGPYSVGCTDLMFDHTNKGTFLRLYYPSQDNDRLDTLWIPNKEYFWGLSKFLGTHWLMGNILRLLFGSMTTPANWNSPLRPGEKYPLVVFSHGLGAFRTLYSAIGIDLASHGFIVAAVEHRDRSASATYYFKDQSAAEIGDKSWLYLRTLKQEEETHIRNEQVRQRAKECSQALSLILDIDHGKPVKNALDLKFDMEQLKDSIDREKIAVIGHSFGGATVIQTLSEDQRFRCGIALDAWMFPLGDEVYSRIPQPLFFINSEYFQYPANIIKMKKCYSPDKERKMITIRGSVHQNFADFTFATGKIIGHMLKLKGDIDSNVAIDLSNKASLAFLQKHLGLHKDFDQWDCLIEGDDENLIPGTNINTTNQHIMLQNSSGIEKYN
PAFAH1B2 FP inh = PAFAH1B2 enzyme inhibitors, primary screen, biochemical, fluorescence polarization, human; Platelet-activating factor acetylhydrolase IB subunit alpha2 (Homo sapiens), P68402; recombinant PAFAH1B2, FP-rhodamine activity probe; inhibition, % at 3.39 µM; 340,000 tested, 1.2% active;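 active = inhibition above the mean of all tested compounds plus 3 SD, cut at about 24% in these data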;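 also: 0% = enzyme with DMSO and 100% = wells lacking PAFAH1B2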
PAFAH2 inh = PAFAH2 enzyme inhibitors, primary screen, biochemical, fluorescence polarization, human. Platelet-activating factor acetylhydrolase 2, cytoplasmic (Homo sapiens), Q99487. recombinant PAFAH2, FP-rhodamine activity probe. inhibition, % at 3.39 µM. 340,000 tested, 0.99% active;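 active = inhibition above the mean over all tested compounds plus 3 SD, cut at about 30% in these data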;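 also: inhibitors block probe labeling of enzyme so polarization drops; 0% = enzyme with DMSO and 100% = wells lacking PAFAH2 protein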
GRIN3A LBD mod = binders of NR3A ligand-binding domain, primary screen, biophysical, differential scanning fluorimetry, uHTS; Glutamate receptor ionotropic, NMDA 3A (GRIN3A) ligand-binding domain; NR3A LBD differential scanning fluorimetry, Tm shift; 0% = protein alone, 100% = glycine-bound protein; Tm shift relative to glycine control, % at 25 µM; 340,000 tested, 2.5% active;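 active = melting temperature shift of at least 10% of the positive control shift, at one fixed dose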
pPAFAH confirm = pPAFAH (PLA2G7) enzyme inhibitors, confirmation, biochemical, fluorescence polarization, human; shares compounds with pPAFAH inh; recombinant pPAFAH, FP-Rh probe fluorescence polarization; inhibition, % at 3.39 µM; 2,300 tested, 72% active;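 active = mean inhibition of the triplicate above the hit cutoff set for the earlier primary screen, cut at about 25% in these data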;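 also: 0% = enzyme with DMSO and 100% = wells lacking pPAFAH enzyme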
An asterisk follows results filed as active; . = no result shown.

SMILES | PAFAH1B3 FP inh | UCH37 inh | pPAFAH inh | PAFAH1B2 FP inh | PAFAH2 inh | GRIN3A LBD mod | pPAFAH confirm
C#CCOc1ccc(C=NO)cc1Cl | . | 2.0 | . | . | . | . | .
Cc1cc(SCC(=O)c2ccc(O)c(O)c2)n2nc(C)c(-c3ccccc3)c2n1 | 13.2 | 0.6 | 71.8* | -0.9 | 17.0 | 22.6* | 88.4*
CC(=NN1CCN(c2ccccn2)CC1)c1cccc([N+](=O)[O-])c1 | . | 3.6 | . | . | . | . | .
CCCC(=O)Nc1nc2ccc(C(=O)OCC)cc2s1 | 4.6 | -1.7 | 2.3 | -3.3 | 0.2 | -0.7 | .
O=C(Nc1ccc(-c2csc(Nc3ccc(Cl)cc3)n2)cc1)c1cccc(C(F)(F)F)c1 | . | 2.1 | 44.4* | . | . | 34.1* | 23.8
O=C(NN=Cc1cccs1)c1cc(-c2cccc3ccccc23)n[nH]1 | . | 4.5 | . | . | . | . | .
COC(=O)c1ccccc1-c1c2ccc(=N)cc-2oc2cc(N)ccc12 | 149.5* | . | 125.6* | 133.9* | 147.8* | -31.2 | 132.1*
Nc1cccc2c(=O)c3ccccc3[nH]c12 | 13.2 | 4.0 | 40.6* | 1.7 | -1.0 | 1.6 | 9.8
O=C(N=Nc1c(O)[nH]c2ccc(F)cc12)c1ccc(NS(=O)(=O)c2cccs2)cc1 | 6.7 | 6.0 | 5.7 | -1.4 | -7.8 | -0.1 | .
Cc1ccc(Sc2ccc(C=NO)cc2[N+](=O)[O-])cc1 | . | 0.4 | . | . | . | . | .
COc1cc2c(cc1NC(=O)CSc1nccn1C)oc1ccccc12 | 4.1 | 4.6 | 2.4 | 0.7 | 6.3 | -5.3 | .
COc1cccc2c1NC(C(=O)O)C1CC=CC21 (centres undefined) | 24.5 | -0.4 | 57.0* | 29.9* | 48.2* | -9.8 | 11.0
CCOC(=O)NC1(Nc2ccc(C)cc2)Oc2ccccc2O1 | 11.1 | 4.8 | 45.6* | 6.8 | 3.6 | 1.0 | 4.8
CC(=O)Nc1ccc(C=NNc2nc3ccccc3s2)cc1 | . | 0.4 | . | . | . | . | .
O=C(O)C1Nc2c(O)cc(Cl)c([N+](=O)[O-])c2C2C=CCC12 (centres undefined) | 63.3* | 11.6 | 90.0* | 50.8* | 76.5* | 4.6 | 38.6*
CCN(CC)c1ccc(NS(=O)(=O)c2ccc3c(c2)oc(=O)n3C)c(C)c1 | -2.5 | 0.9 | 40.5* | 1.9 | -2.3 | -2.5 | 43.9*
CCOC(=O)/C(C#N)=C/Nc1ccccc1NS(=O)(=O)c1cccc(C(C)=O)c1 | 5.4 | 26.2* | 35.4* | -1.6 | 0.9 | -1.5 | 8.9
O=C(O)c1cc(Cl)c2c(c1)[C@@H]1C=CC[C@@H]1[C@H](c1ccc(S(=O)(=O)N3CCOCC3)cc1)N2 | 4.2 | -9.4 | 45.9* | 1.8 | 40.8* | -3.7 | 19.6
CCOc1cc(C=NO)cc(Cl)c1OCC | . | 1.5 | . | . | . | . | .
O=S(=O)(c1ccc(NC(=S)N/N=C/c2ccc(O)c(O)c2)cc1)N1CCOCC1 | 12.4 | . | 65.2* | 6.0 | 4.8 | 0.0 | 61.1*
N#Cc1ccc(/C=N/NC(=S)Nc2ccc(S(=O)(=O)N3CCOCC3)cc2)cc1 | 1.8 | . | 3.2 | 1.0 | 7.7 | -2.1 | .
c1ccc(-c2nc3ccccn3c2NCc2ccc3c(c2)OCO3)cc1 | 4.9 | -235.9 | 3.7 | 2.4 | -0.4 | -1.9 | .
COc1ccc(CCNC(=O)C(=O)NN=Cc2cccs2)cc1OC | . | 6.2 | . | . | . | . | .
CN(C)c1ccc(N/C=C/C(=O)c2ccccc2)cc1 | -4.0 | 4.0 | 38.6* | 4.0 | 2.9 | -17.1 | 6.2
CC(=O)ON=C(N)Cc1ccc(-c2csnn2)cc1 | . | 4.0 | . | . | . | . | .
SMILES | PAFAH1B3 FP inh | UCH37 inh | pPAFAH inh | PAFAH1B2 FP inh | PAFAH2 inh | GRIN3A LBD mod | pPAFAH confirm
CON=C(c1nonc1N)N1CCN(c2ccc(Cl)cc2[N+](=O)[O-])CC1 | . | 3.2 | . | . | . | . | .
COc1ccc(/C=C2/C(=O)N(c3nc4ccccc4s3)N=C2CSc2ccc(Cl)cc2)cc1 | 4.3 | -6.2 | 50.7* | -6.8 | -7.9 | 8.2 | 17.7
C(/C=C/c1ccco1)=Nn1cnnc1 | . | 15.2 | . | . | . | . | .
N=C1/C(=C\c2ccc(-c3cccc(C(=O)O)c3)o2)C(=O)N=C2SC=C(c3ccccc3)N12 | 28.9* | 14.9 | 55.5* | 31.1* | 35.0* | 2.8 | 49.5*
COc1ccccc1-c1nnc(-c2ccc(C)cc2)o1 | -4.6 | 0.8 | 2.6 | -1.3 | 8.4 | -1.5 | .
C(=NN1CCN(c2ccccn2)CC1)c1cccc2ccccc12 | . | 4.6 | . | . | . | . | .
Cc1cc(C)c(OCC(=O)NN=Cc2ccc3c(c2)OCO3)c(C)c1 | . | 2.2 | . | . | . | . | .
Cc1cc(/C=N/Nc2ccc([N+](=O)[O-])cn2)c(C)n1-c1ccc(C(=O)O)cc1 | 11.3 | . | 53.8* | -0.5 | 8.5 | -2.9 | 18.4
CN(c1ccccc1)c1ccc(/C=C(\CCC(=O)O)c2nc3ccccc3s2)cc1[N+](=O)[O-] | -3.4 | 16.4 | 53.9* | 89.0* | 32.2* | 1.1 | 57.6*
O=c1cc(CSc2ccc(Cl)cc2)[nH]c2[nH]n(-c3ccccc3)c(=O)c12 | 6.5 | 7.1 | 42.5* | 45.0* | 32.5* | 0.9 | 26.9*
CC(CC(=O)Nc1ccc(C)c(Cl)c1)=NNC(=O)C1CCCCC1 | . | 0.6 | . | . | . | . | .
CN(/N=C/c1ccc(O)cc1O)c1nc(-c2ccccc2)cc(-c2ccccc2)n1 | 16.3 | . | 36.6* | -1.8 | 3.4 | 22.2* | 10.4
FC(F)C(F)(F)C(F)(F)C(F)(F)c1cc(-c2ccccc2)n[nH]1 | 4.3 | 2.3 | 56.2* | -5.3 | 1.2 | -6.8 | 49.5*
CN(C(=O)COC(=O)c1cncc(Br)c1)C1CCCCC1 | 2.4 | 2.2 | 2.2 | 6.2 | 8.9 | 0.4 | .
O=C(CSc1ccc(-c2ccco2)nn1)c1cccc([N+](=O)[O-])c1 | 2.5 | . | 37.6* | 3.4 | 9.2 | -11.7 | 9.7
C/C(CC(=O)N1CCCC1)=N\NC(=O)c1cc2ccccc2cc1O | 7.1 | . | 47.5* | 4.0 | 11.7 | -2.1 | 14.8
CCOC(=O)c1sc(N/N=C/c2cc(Br)c(O)c(OC)c2)nc1C | 12.8 | . | 35.4* | 0.3 | 11.8 | 14.0* | 26.1*
Cc1ccc(NS(=O)(=O)c2ccc(-c3ccc(=O)[nH]n3)o2)cc1 | -3.0 | 0.8 | 35.9* | 5.4 | -3.0 | -1.1 | 21.6
Cc1cc(=O)[nH]c(NN=Cc2ccc([N+](=O)[O-])cc2)n1 | . | 2.1 | . | . | . | . | .
